Results reported in ChEMBL document CHEMBL4513216, “Probing the Open Global Health Chemical Diversity Library for Multistage-Active Starting Points for Next-Generation Antimalarials” (ACS Infect Dis, 2020).

Experiment: Toxicity liver stage against HepG2, at 10uM
Type: cell-based
Design: test concentration 10 uM, cell line HepG2-A16-CD81EGFP
Settings: human, HepG2-A16-CD81EGFP cells; read-out: INHIBITION
How it was run: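 Uninfected HepG2-A16-CD81EGFP cells, 3 × 10^3 per well, 1536-well, plated on prespotted compound at 10 μM final, parasite-free screening media added to match infected plates; puromycin 10 μM positive, DMSO 0.5% negative; run in parallel with 48 h PbLuc assay at 37 °C, 5% CO2; viability by CellTiter-Glo luminescence, normalized to controls.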

Structure (SMILES) | cytotoxicity at 10 µM [%]
Cc1nc(N2CCN(C)CC2)ncc1C(=O)N1CCCCC1 | 0.305
COC(=O)CC1c2cccnc2C(=O)N1Cc1ccccc1 (stereo unspecified) | 1.19
O=C(NCCc1c[nH]cn1)c1ccc2c(c1)C(=O)N(C1CCCC1)C2=O | -6.09
COc1nn(C)cc1C(=O)NCC1(O)CCc2ccccc2C1 (stereo unspecified) | -6.98
Cc1cc(C(O)CCNS(=O)(=O)c2ccc(Cl)s2)c(C)o1 (stereo unspecified) | -3.95
Cc1nnc(C[C@@H]2COC[C@H]3CN(C(=O)C4=CCCC4)C[C@@H]23)o1 | -5.86
CC(C)CNC(=O)c1cc2c(s1)CCN2Cc1cccnc1 | -6.16
Cn1cc(CN2CCO[C@H]3C(Cn4cccn4)CC[C@@H]32)cn1 (stereo partly specified) | -3.12
CC(=O)N1CCN(c2ncnc3cc4c(cc23)OCCO4)CC1 | 13.4
CCN1CCN(c2nsc(-c3cccnc3)c2C#N)CC1 | -4.2
CCn1nc(C)c2nc(C(C)C)nc(NCc3ccccn3)c21 | 7.09
CN(Cc1cnn(C)c1)C(=O)c1cc(C(F)(F)F)n(C)n1 | 8.52
CC1(C(=O)N2CCN(c3cnccn3)CC2)CNCCO1 (stereo unspecified) | 6.99
CCc1nnc(Nc2cccc(C3CCN(c4cnccn4)CC3)n2)s1 | -26.5
CCCC(=O)N1CCC(c2cc3n(n2)[C@@H](C(F)(F)F)C[C@@H](C)N3)CC1 | -10.3
O=c1[nH]c2ccccc2cc1CNCCCN1CCOCC1 | -17.5
O=C1NCC2(CCCN(Cc3ccncc3)C2)Oc2ccccc21 (stereo unspecified) | -13.8
O=C(O)C1(Cc2cc(-c3cccc(F)c3)no2)CCOCC1 | -4.97
O=C(c1ccnnc1)N1C[C@@H]2CC[C@H](Oc3cccc(F)c3)[C@@H]2C1 | 2.37
Cc1n[nH]c(C2CN(CCNC3CCCCC3)CCO2)n1 (stereo unspecified) | -8.29
CC(OCC1CC1)C(=O)Nc1cccc(C(=O)Nc2ccccn2)c1 (stereo unspecified) | 2.56

Structure (SMILES) | cytotoxicity at 10 µM [%]
CC1CN(CC(=O)NCc2ccc(F)cc2)CCN1c1nccs1 (stereo unspecified) | -1.22
Cc1ccc(F)c2c1CCCN2C(=O)Cc1c(C)nn(C)c1C | 13.6
CC(C)Cc1noc(CNc2cc3c(cc2Cl)OCCCO3)n1 | 6.48
O=C(CC1CCN(CCN2CCCCC2)CC1)N1CCOCC1 | -3.91
O=C(NCC1CCOC1)c1cc(-c2ccc(F)cc2)[nH]n1 (stereo unspecified) | -6.96
CC(C)c1noc(C(C)N2CCC(c3nc4ccccc4[nH]3)CC2)n1 (stereo unspecified) | -3.17
O=C1OCCCN1Cc1nc(-c2ccncc2)no1 | 6.77
CCc1nnc(C(C)N2CCCN(C(=O)OCC(C)C)CC2)o1 (stereo unspecified) | 4.96
CCC(NCCn1cccn1)C(=O)Nc1cc(C)on1 (stereo unspecified) | 13.4
CC(C)c1ccc(/C=C/CC(=O)NC2CCN(C(N)=O)C2)cc1 (stereo unspecified) | 0.838
c1ccc(C2(CNCc3cnc(N4CCOCC4)nc3)CC2)cc1 | -0.813
O=C(CN1CSCC1=O)NCC1CCN(c2ccccc2)C1 (stereo unspecified) | 1.19
COc1cc(NC(=O)NC2CC2)ccc1N1CCOC1=O | -6.44
COc1ccc2[nH]cc(C3CCN(CCC(N)=O)CC3)c2c1 | -1.22
CNC(=O)COc1nc(C(C)(C)C)no1 | -0.425
CC1CCCN(C(=O)NCC(F)F)C1 (stereo unspecified) | 13.6
Cn1c(=O)oc2cc(Nc3nccnc3C#N)ccc21 | 2.14
Cn1nc(Br)c2c(NCCS(N)(=O)=O)ncnc21 | 15.8
CC(C)c1noc(CCNC(=O)N2CCC(O)(C(F)(F)F)C2)n1 (stereo unspecified) | 9.74
N#Cc1cnn(CCN2CCOC(CNc3cccnn3)C2)c1 (stereo unspecified) | -3.85
CC(C)c1nn(C)c(N(C)C)c1CNC1CCC(O)CC1 (stereo unspecified) | 1.63

Structure (SMILES) | cytotoxicity at 10 µM [%]
CCN1Cc2ccccc2CC2(CCN(CC3CCC3)CC2)C1=O | 4.15
Cc1cc(C(=O)NC2CCc3c(ccc(=O)n3CC3CC3)C2)no1 (stereo unspecified) | 2.62
COc1ccc2[nH]cc(-c3ccnc(N4CCC(C)CC4)n3)c2c1 | -7.3
CC[C@H](C)[C@H](N)C(=O)Nc1nc(-c2cnc(N3CCOCC3)nc2)cs1 | -8.72
O=C1CC(C(=O)NCCN2CCOC2=O)c2cc(F)ccc2N1 (stereo unspecified) | -0.511
Cc1ncccc1Oc1ncnc(N2CCCC(O)(CO)CC2)c1C (stereo unspecified) | 4.3
CCCOC1CCCN(C(=O)Cn2cccc(C(F)(F)F)c2=O)C1 (stereo unspecified) | -0.912
CCNc1ncc(C(=O)N2CCc3c(nc(C)nc3N(C)C)C2)cn1 | -3.28
Cc1cc(NCc2nnc3n2CCC3)n2nc(C)c(C)c2n1 | 1.16
Cc1ccc(CN(CCN(C)C)Cc2nc3ccccc3[nH]2)s1 | 3.34
COc1cccc(-c2cc(CN)ccc2F)c1F | -12.4
COCCN(Cc1cnn(C)c1)C(=O)C1CCN(C2CCCCC2)CC1 | 12.6
CN(C)S(=O)(=O)N1CC[C@]2(O)CCN(c3cc(C#N)ccn3)C[C@@H]2C1 | 12.3
CCCC(=O)Nc1ccc(CC(=O)N(CC)CC2CCCCO2)cc1 (stereo unspecified) | -9.24
Cc1ncc(S(C)(=O)=O)c(N2CCCN(Cc3ccccn3)CC2)n1 | 1.46
CN(C)CCN1CC2(CCCN(c3ccc(Cl)cn3)C2)CCC1=O (stereo unspecified) | 2.69
CCN(CC)Cc1cc(C(=O)N2CC[C@@]3(O)CCCC[C@H]3C2)c(C)o1 | 2.93
O=C1CCC2(CCCN(c3ncc(Cl)cc3F)C2)CN1CC1CC1 (stereo unspecified) | 5.98
Cc1ccc(CN2CCN(c3ncccc3C(N)=O)CC2CCO)cc1 (stereo unspecified) | -13.3
O=C(CCc1cccs1)N1CCc2[nH]nc(COc3ccccc3)c2C1 | 0.621
CCc1nnc(CN(C)c2cc(C)nc3c(C)c(C)nn23)o1 | 0.126

Structure (SMILES) | cytotoxicity at 10 µM [%]
Cc1cncc(C(=O)N2CCNCC2C(=O)Nc2ccc(C)nc2)c1 (stereo unspecified) | -5.19
CNS(=O)(=O)CCNc1cc(C)nc2cc(C)nn12 | 6.95
C=C(C)COc1ccccc1CNC(CC)c1ccnn1C (stereo unspecified) | -4.7
Cc1ocnc1C(=O)N1CC[C@@]2(O)CCN(C(=O)N3CCCC3)C[C@H]2C1 | -7.96
CCCc1nc(N2CC[C@@H](c3ccc4ccccc4c3)[C@H](O)C2)no1 | -0.471
CCCc1cc(=O)[nH]c(-c2cccc(CN3CCN4CCCC4C3)c2)n1 (stereo unspecified) | -15.2
CC(=O)c1cc(CN2C[C@@H](C(=O)O)[C@H](c3cccnc3)C2)cs1 | 4.11
CCC(C(=O)NCc1cc(N2CCOCC2)ncn1)n1cccn1 (stereo unspecified) | 1.44
CSc1ncc(Cl)c(C(=O)NC(Cc2ccccc2)C(=O)O)n1 (stereo unspecified) | -17.3
CS(=O)(=O)N1CCCC(C(=O)Nc2cnn(Cc3ccc(Cl)cc3)c2)C1 (stereo unspecified) | -6.5
O=C(CN1CCC(c2ccccc2)C1)NC(=O)NCC(F)(F)F (stereo unspecified) | -12.1
COc1cc(CNC(C)Cn2cccn2)cc(OC)c1OC (stereo unspecified) | -4.23
COCC1COCCC12CCN(S(=O)(=O)c1cccnc1)CC2 (stereo unspecified) | 6.62
COCCN1CCc2c(cnc(-c3ccccc3)c2C(=O)O)C1 | 2.24
Cc1nc(CN2C(=O)CC3(CCN(C(N)=O)CC3)c3ccccc32)cs1 | -1.4
COCCN1CC[C@@H]2CN(Cc3cccnc3OC)C[C@@H]2C1 | 13.6
O=C(NC1CCCCC1)N1CCC(n2cc3[nH]cccc-3c2=O)CC1 | -5.01
O=C1C[C@@H]2CC[C@H](CN1)N2C(=O)CCc1ccsc1 | -6.06
